This is an account of results in ChEMBL document CHEMBL2396552, “Novel inhibitors of a Grb2 SH3C domain interaction identified by a virtual screen” (Bioorg Med Chem, 2013).

The source made the active and inactive calls.

The target of experiment [1] is T1, Growth factor receptor-bound protein 2 (Homo sapiens, UniProt P62993). Nature of the experiment: Binding affinity to GST-tagged Grb2 SH3C domain (unknown origin) using biotinylated Gab2b peptide as substrate at 5 mM by SDS-PAGE analysis. The procedure, abridged: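 Purified GST–Grb2 SH3C (10 µg/sample) was pre-incubated with compound at 5 mM, in duplicate, for 2 h at 4 °C. Streptavidin beads carrying biotinylated Gab2b peptide were then added for 30 min. After PBS-T washes, bound protein was resolved by SDS-PAGE, Coomassie-stained and scored by densitometry relative to the no-inhibitor control (100%).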
Target sequence in this assay (P62993 whole entry, looked up, the tested form may be a part): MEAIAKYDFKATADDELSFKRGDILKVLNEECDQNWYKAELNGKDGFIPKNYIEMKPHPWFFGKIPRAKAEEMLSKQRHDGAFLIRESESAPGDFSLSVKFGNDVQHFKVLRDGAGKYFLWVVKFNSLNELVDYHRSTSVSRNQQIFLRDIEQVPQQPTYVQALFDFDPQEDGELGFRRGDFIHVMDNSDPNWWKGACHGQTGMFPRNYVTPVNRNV

Experiment [2] addresses T1, Growth factor receptor-bound protein 2. Nature of the experiment: Binding affinity to wild type human Grb2 SH3C domain at 50 to 100 uM by SPR assay. The procedure, abridged: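 Untagged Grb2 SH3C was amine-coupled to a CM5 chip at about 1500 RU. Compounds at 50 and 100 µM in HBS-N (10 mM Hepes pH 7.4, 150 mM NaCl) with 5% DMSO and 0.01% Tween 20 were injected for 120 s at 40 µL/min and 25 °C. Responses were double-referenced. Binders were defined by a response of at least 5 RU at 100 µM, derived from a KD cutoff of ≤1 mM.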
On the technique in general: SPR reads the build-up and loss of mass on a sensor chip optically.
Target sequence in this assay (P62993 whole entry, looked up, the tested form may be a part): as above

Experiment [3] shares this target. Nature of the experiment: Binding affinity to wild type human Grb2 SH3C domain at > 200 uM by SPR assay.
Target sequence in this assay (P62993 whole entry, looked up, the tested form may be a part): as above
Experiment [4] has the same target. Nature of the experiment: Inhibition of GST-tagged Grb2 SH3C domain (unknown origin)-Gab2 interaction up to 20 mM incubated 2 hrs prior to biotinylated Gab2b peptide addition measured after 30 mins by SDS-PAGE analysis. The procedure, abridged:
(§1)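 Concentration-response format of the bead pull-down. GST–Grb2 SH3C (10 µg) was pre-incubated 2 h at 4 °C with increasing compound concentrations in Tris pH 7.5 buffer containing 5% DMSO. Biotin-Gab2b peptide–streptavidin beads were added for 30 min. Bound protein was measured by SDS-PAGE/Coomassie densitometry, normalized to the no-inhibitor sample, and fitted to a sigmoidal inhibition model by nonlinear regression. Gels represent 4–6 repeats.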
Target sequence in this assay (P62993 whole entry, looked up, the tested form may be a part): as above

Experiment [5] has the same target. Nature of the experiment: Competitive inhibition of GST-tagged Grb2 SH3C domain (unknown origin)-Gab2 interaction incubated 2 hrs prior to biotinylated Gab2b peptide addition measured after 30 mins by SDS-PAGE analysis. Summed up:
as §1
Target sequence in this assay (P62993 whole entry, the tested form may be a part): as the sequence (P62993 whole entry, looked up, the tested form may be a part) above

Experiment [6] has the same target. Nature of the experiment: Binding affinity to Grb2 SH3C domain (unknown origin) at 1 mM by isothermal titration calorimetry. The procedure, abridged:
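ITC at 25 °C used 20 µM purified Grb2 SH3C in the cell, in 50 mM Hepes pH 7.5, 50 mM NaCl, 0.5% DMSO. Compound at 1 mM in the same buffer was titrated in: one 4 µL injection followed by 18 injections of 15 µL.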
Target sequence in this assay (P62993 whole entry, looked up, the tested form may be a part): as above
A general note: ITC needs no label: the signal is the heat of the interaction.

On to `Nc1nsc2nc3ccccc3cc12`, for which the outcome in experiment [1] was inactive.

In experiment [1], `Nc1n[nH]c2cc(O)[nH]c(=O)c12` registered an Activity above 20%.

For the molecule `NC1=NS(=O)(=O)Nc2nn(-c3ccccc3)nc21`, the outcome in experiment [1] was inactive.

As to `C1CN=C(C2=NCCCN2)NC1`, in experiment [1], the result was inactive.

In the case of `CC1(C)N=C(N)N=C(N)N1c1cc(C(F)(F)F)cc(C(F)(F)F)c1`, the outcome in experiment [1] was inactive.

As for `Cc1cnc2c(c1)CCCC2C(N)=S` (configuration not stated), the Activity in experiment [1] was above 20%.

Turning to `Cc1ccc(O)c(C2CC(=O)NC(N)=N2)c1` (configuration not stated), in experiment [1], the outcome was inactive. For the same molecule, in experiment [2], the result was Active.

On to `NC=C1C(=O)NC(=O)NC1=O`, for which the result in experiment [1] was inactive.

On to `NC1CCC(NC2CCC(N)CC2)CC1` (configuration not stated), for which the Activity in experiment [1] was above 20%. Further, in experiment [2], the result was Active.

Turning to `CC(=O)c1ccc(/N=N/c2c(N)nc(N)nc2N)cc1`, the Activity in experiment [1] is above 20%. In experiment [2], the result was Active.

`NC[C@@H]1[C@@H](CN)[C@H]2C=C[C@@H]1CC2` registered an Activity in experiment [1] above 20%.

As to `Cn1c(CCNC(=N)CSS(=O)(=O)O)nc2ccccc21`, the result in experiment [1] was inactive.

For the molecule `CC1(C)N=C(N)N=C(N)N1c1cccc(OCC#N)c1`, the result in experiment [3] and in experiment [2] was Active. In experiment [1], this molecule gave an Activity above 20%. Besides, the inhibition entry in experiment [4] was “Active”.

Regarding `Nc1nc(N)c2cnnn2n1`, in experiment [1], the result was inactive.

Regarding `NC(C(=O)O)C(O)c1c[nH]cn1` (configuration not stated), the outcome in experiment [1] was inactive.

For the molecule `Cn1c(N)nc2nc[nH]c2c1=O`, the result in experiment [1] was inactive.

Consider `Cc1ccc(C(/C=C/c2ccccc2)=N/NC(=N)N)cc1`, for which the Activity in experiment [1] is above 20%. In experiment [2], the result was Active.

Regarding `CC1(C)N=C(N)N=C(N)N1c1cccc(CO)c1`, in experiment [1], the result was inactive.

What is called IC50 is the concentration needed to halve the response being measured. The low end stands for higher potency, the high end for lower potency. For the molecule `CC1(C)N=C(N)N=C(N)N1c1cccc(CCCCc2cccc(N)c2)c1`, the result in experiment [3] and in experiment [2] was Active. The molecule further showed an Activity in experiment [1] above 20%. The same molecule registered an IC50 in experiment [5] of 5.7 mM. Also, the result in experiment [6] was inactive.

With `Nc1nc(N)n(Cc2ccc3c(c2)OCO3)n1`, the outcome in experiment [1] was inactive.

For the molecule `N=C(NCCN)C(=N)NCCN`, the result in experiment [1] was inactive.

On to `N=C(NC1=NCCN1)C(=N)NC1=NCCN1`, for which, in experiment [1], the outcome was inactive.

For the molecule `N=C(NC1CCC(C2CCC(N)CC2)CC1)C(=N)NC1CCC(C2CCC(N)CC2)CC1` (configuration not stated), the Activity in experiment [1] is above 20%. In experiment [2], the result was Active.

Consider `CC1(C)N=C(N)N=C(N)N1c1cccc(OCc2cccc(N)c2)c1`, for which, in experiment [1], the result was inactive. The outcome in experiment [2] was Active.

With `CC1(C)N=C(N)N=C(N)N1c1cccc(OCCOc2cccc(N)c2)c1`, the outcome in experiment [1] was inactive. Also, the result in experiment [2] was Active.

For `NCCN1CCN=C1C1=NCCN1CCN`, the outcome in experiment [1] was inactive.

Turning to `CC(CC(=N)N)NC(=O)C1CCC(N)=N1` (configuration not stated), the result in experiment [1] was inactive.

Regarding `CC1(C)N=C(N)N=C(N)N1c1cccc(/C=C/C=C/c2cccc([N+](=O)[O-])c2)c1`, the result in experiment [3] and in experiment [2] was Active. Further, the Activity in experiment [1] was above 20%. This molecule yielded an IC50 in experiment [5] of 0.32 mM. For the same molecule, in experiment [6], the outcome was inactive.

As to `C/C(=N\NC(=N)N)c1cnc(C)nc1C`, in experiment [1], the outcome was inactive.

In the case of `Cn1cnc(N)c2ncnc1-2`, the result in experiment [1] was inactive.

On to `CN1CC(=O)N=C(N)N=C1N`, for which the outcome in experiment [1] was inactive.

As to `Cc1nnc2c3nccnc3c(N)nn12`, the result in experiment [1] was inactive.

`CN1C[C@@H]2[C@@H](N)N=C(N)N[C@@H]2C1(C)C`: in experiment [1], the result was inactive.

Consider `Nc1n[nH]c(=O)n2ncnc12`, for which the outcome in experiment [1] was inactive.
